Here are results for 35 molecules from ChEMBL document CHEMBL1143247, “Vesicular monoamine transporter substrate/inhibitor activity of MPTP/MPP+ derivatives: a structure-activity study” (J Med Chem, 2008).

For data set [1], the target named is Synaptic vesicular amine transporter (Bos taurus) (UniProt Q27963). Kind of data set: Ratio of Km for dopamine uptake at VMAT in bovine chromaffin granule ghosts to Ki for VMAT in bovine chromaffin granule ghosts. Summed up:
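Ratio of Km for DA to Ki for the inhibitor. Both were determined on the same ghost preparation for each compound, to normalize day-to-day variation in DA Km between preparations. Ki comes from DA-uptake competition in resealed bovine chromaffin granule ghosts (5 mM Mg-ATP, pH 7.0, 30 °C, HPLC-EC read-out). Km for DA comes from initial uptake rates fitted to Michaelis–Menten.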

Data set [2] has as its target Synaptic vesicular amine transporter (Bos taurus, UniProt Q27963). Description: Inhibition of dopamine uptake at VMAT in bovine chromaffin granule ghosts. Put shortly:
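Resealed bovine chromaffin granule ghosts preincubated 10 min at 30 °C in 0.3 M sucrose, 10 mM HEPES, 5 mM Mg-ATP, 5 mM MgSO₄, 100 µg/mL catalase, pH 7.0. Inhibitor then added for 2 min before starting uptake with DA. Aliquots taken at 6 min intervals, pelleted, washed and extracted in 0.1 M HClO₄. Intragranular catecholamines measured by HPLC-EC. Ki obtained by fitting typically 4–5 inhibitor × 6 DA concentrations to a competitive model. Errors are fitting standard errors.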

Substrate in data set [3]: Cc1ccc(-c2cc[n+](C)cc2)cc1
Kind of data set: (§1) Activity of VMAT in bovine chromaffin granule ghosts assessed as drug uptake. The note with it: Bos taurus. Put shortly: (§2)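 Resealed bovine adrenal chromaffin granule ghosts, prepared fresh from frozen membrane stores, preincubated 10 min at 30 °C in 0.3 M sucrose, 10 mM HEPES, 5 mM Mg-ATP, 5 mM MgSO₄, 100 µg/mL catalase, pH 7.0. Test substrate added without DA. Aliquots taken at 6 min intervals, diluted into ice-cold sucrose/HEPES, pelleted, washed, extracted with 0.1 M HClO₄. Intragranular substrate measured by HPLC-UV. Km and Vmax come from Michaelis–Menten fits of initial rates at 12 substrate concentrations.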

Substrate in data set [4]: CN1CC=C(c2ccccc2)CC1
Described as §1. The note with it: Bos taurus. Summed up: as §2

Substrate in data set [5]: C[n+]1ccc(-c2cccc(O)c2)cc1
The data set is described as §1. The note with it: Bos taurus. Put shortly:
as §2

Substrate in data set [6]: C[n+]1ccc(-c2ccccc2)cc1
The data set is described as §1. Particulars: Bos taurus. Put shortly: as §2

Substrate in data set [7]: C[n+]1ccc(-c2ccc(O)cc2)cc1
The data set is described as §1. Particulars: Bos taurus. Put shortly:
as §2

Substrate in data set [8]: COc1ccc(-c2cc[n+](C)cc2)cc1
The description is as §1. Particulars: Bos taurus. Put shortly:
as §2

On to `C=C(CN1CCC(c2ccccc2)CC1)c1ccccc1`, for which, in data set [1], the Dopamine Km / inhibitor Ki ratio came to 1.8. For the same molecule, the inhibitory constant (Ki) (as a rule, the dissociation constant of the complex between target and ligand, obtained from inhibition or displacement) in data set [2] amounted to 16.4 µM.
With `CN1CC=C(c2cccc(Cl)c2)CC1`, the Dopamine Km / inhibitor Ki ratio in data set [1] was 1.6. In data set [2], this molecule returned a Ki of 27.7 µM.
The like results for `C[n+]1ccc(-c2cccc(C(F)(F)F)c2)cc1` were, in that order, 1.8 and 24.6 µM.
For `Cc1c[n+](C)ccc1-c1ccc(O)cc1`, in data set [1], the Dopamine Km / inhibitor Ki ratio was found to be 0.8. Further, the Ki in data set [2] came out at 65 µM.
Turning to `C[n+]1ccc(-c2ccc(Cl)cc2)cc1`, the Dopamine Km / inhibitor Ki ratio in data set [1] came out at 5.8. In addition, the Ki in data set [2] was 7.6 µM.
Turning to `CN1CC=C(c2ccc(O)cc2)CC1`, the Dopamine Km / inhibitor Ki ratio in data set [1] stood at 0.3. This molecule also returned a Ki in data set [2] of 134 µM.
On the same counts, the results for `CN1CC=C(c2ccc(F)cc2)CC1` are 0.9 and 49.7 µM.
The like results for `C[n+]1ccc(-c2cccc(Cl)c2)cc1` were, in that order, 1.1 and 46.3 µM.
Regarding `C[n+]1ccc(-c2ccc(O)cc2)cc1`, in data set [1], the Dopamine Km / inhibitor Ki ratio turned out to be 0.7. The same molecule yielded an inhibition constant (Ki) in data set [2] of 82 µM.
On the same counts, the results for `C[n+]1ccc(-c2ccc(F)cc2)cc1` are 1 and 51.3 µM.
On to `C=C(C[n+]1ccc(-c2cccc(O)c2)cc1)c1ccc(I)cc1`, for which the Dopamine Km / inhibitor Ki ratio in data set [1] worked out at 55. Also, the affinity in data set [2] corresponds to a Ki of 0.4 µM.
The molecule `COC(=O)[C@H]1[C@H]2C[C@@H]3c4[nH]c5cc(OC)ccc5c4CCN3C[C@H]2C[C@@H](OC(=O)c2cc(OC)c(OC)c(OC)c2)[C@@H]1OC` [RESERPINE] came in with a Ki in data set [2] of 0.001 µM.
As to `C=C(CN1CCN(c2ccccc2)CC1)c1ccccc1`, the Dopamine Km / inhibitor Ki ratio in data set [1] was 24.1. Besides, affinity in data set [2] was put at a Ki of 1.4 µM.
`C=C(C[n+]1ccc(-c2ccc(OC)cc2)cc1)c1ccccc1`: the Dopamine Km / inhibitor Ki ratio in data set [1] was 8.7. This molecule also came in with a Ki in data set [2] of 2.8 µM.
In the case of `C[n+]1cccc(-c2ccc(O)cc2)c1`, in data set [1], the Dopamine Km / inhibitor Ki ratio turned out to be 0.1. In data set [2], this molecule returned a Ki of 338 µM.
Take `COc1ccc(-c2cc[n+](C)cc2)cc1`: in data set [1], the Dopamine Km / inhibitor Ki ratio was 0.2. In data set [2], this molecule came in with a Ki of 106 µM.
The like results for `C=C(C[n+]1ccc(-c2ccccc2)cc1)c1ccc(-c2ccccc2)cc1` were, in that order, 11.3 and 4.5 µM.
With `C[n+]1ccc(-c2cccc(O)c2)cc1`, in data set [1], the Dopamine Km / inhibitor Ki ratio is 9.7. This molecule displayed an inhibition constant Ki in data set [2] of 2.4 µM.
Regarding `CN1CC=C(c2ccccc2N)CC1`, in data set [1], the Dopamine Km / inhibitor Ki ratio came to 0.1. Affinity in data set [2] was put at a Ki of 193 µM.
Take `COc1cc2c(cc1OC)C1CC(=O)C(CC(C)C)CN1CC2` (centres undefined) [TETRABENAZINE]: the affinity in data set [2] corresponds to a Ki of 0.004 µM.
`C=C(C[n+]1ccc(-c2ccccc2)cc1)c1ccccc1`: the Dopamine Km / inhibitor Ki ratio in data set [1] turned out to be 0.9. In data set [2], the inhibition constant Ki amounted to 38.4 µM.
Take `C[n+]1ccc(-c2ccc(C(F)(F)F)cc2)cc1`: the Dopamine Km / inhibitor Ki ratio in data set [1] came to 1.3. Besides, the affinity in data set [2], expressed as Ki, was 33.8 µM.
In the case of `C[n+]1ccc(-c2ccccc2)cc1`, in data set [2], affinity was put at a Ki of 92 µM.
Regarding `C[n+]1cccc(-c2cccc(O)c2)c1`, the Dopamine Km / inhibitor Ki ratio in data set [1] was 1.2. Besides, in data set [2], affinity was put at a Ki of 36.6 µM.
Take `C=C(C[n+]1ccc(-c2ccc(O)cc2)cc1)c1ccc(Br)cc1`: in data set [1], the Dopamine Km / inhibitor Ki ratio was found to be 41.5. The molecule further showed a Ki in data set [2] of 0.5 µM.
Turning to `Cc1ccccc1-c1cc[n+](C)cc1`, the Dopamine Km / inhibitor Ki ratio in data set [1] stood at 0.3. In data set [2], the affinity, expressed as Ki, was 95 µM.
In data set [2], `COc1ccc2c3c([nH]c2c1)[C@H]1C[C@H]2[C@H](C[C@@H](O)[C@H](OC)[C@H]2C(=O)O)CN1CC3` showed an inhibition constant Ki of 10 µM.
For `C=C(C[n+]1ccc(C2CCCCC2)cc1)c1ccccc1`, the Dopamine Km / inhibitor Ki ratio in data set [1] came out at 0.7. This molecule came in with an inhibition constant (Ki) in data set [2] of 53 µM.
In data set [2], `CN1CC=C(c2ccccc2)CC1` had an inhibitory constant (Ki) of 52.5 µM. That is a double-digit micromolar value.
For `C=C(C[n+]1ccc(-c2ccccc2)nc1)c1ccccc1`, the Dopamine Km / inhibitor Ki ratio in data set [1] is 2.7. Besides, in data set [2], affinity was put at a Ki of 13.4 µM.
The like results for `Cc1ccc(-c2cc[n+](C)cc2)cc1` were, in that order, 1 and 51.8 µM.
As to `C[N+]1=CC=C(c2ccccc2)CC1`, the Dopamine Km / inhibitor Ki ratio in data set [1] was 0.7. The molecule further displayed an inhibition constant (Ki) in data set [2] of 53 µM.
For `CN1CC=C(c2cccc(O)c2)CC1`, the Dopamine Km / inhibitor Ki ratio in data set [1] was 1.7. Affinity in data set [2] was put at a Ki of 25.8 µM.
`Cc1ccccc1C1=CCN(C)CC1` came in with an inhibition constant (Ki) in data set [2] of 38.4 µM.

B1: Synaptic vesicular amine transporter (Bos taurus), Q27963 (protein)
chain: MALSELALLRRLQESRHSRKLILFIVFLALLLDNMLLTVVVPIIPSYLYSIEHEKDALEIQTAKPGLTASAPGSFQNIFSYYDNSTMVTGNSTDHLQGALVHEATTQHMATNSSSASSDCPSEDKDLLNENVQVGLLFASKATVQLLTNPFIGLLTNRIGYPIPMFTGFCIMFISTVMFAFSRTYAFLLIARSLQGIGSSCSSVAGMGMLASVYTDDEERGNAMGIALGGLAMGVLVGPPFGSVLYEFVGKTAPFLVLAALVLLDGAIQLFVLQPSRVQPESQKGTPLTTLLRDPYILIAAGSICFANMGIAMLEPALPIWMMETMCSHKWQLGVAFLPASVSYLIGTNVFGILAHKMGRWLCALLGMIIVGMSILCIPLAKNIYGLIAPNFGVGFAIGMVDSSMMPIMGYLVDLRHVSVYGSVYAIADVAFCMGYAIGPSAGGAIAKAIGFPWLMTIIGIIDILFAPLCFFLRSPPAKEEKMAILMDHNCPIKTKMYTQNSSQSHPIGEDEESESD
Consider B1, for which the Km (commonly the substrate concentration at which the rate is half of its maximum) in data set [3] was found to be 41.3 µM; in data set [4], 409 µM; in data set [5], 8.4 µM; in data set [6], 73 µM; in data set [7], 107 µM; in data set [8] it was 135 µM. The Vmax (in general, the rate approached at saturating substrate) in data set [3] worked out at 0.9 nmol/mg/min; in data set [4], 1.7 nmol/mg/min; in data set [5], 1.9 nmol/mg/min; in data set [6], 1.4 nmol/mg/min; in data set [7], 1.6 nmol/mg/min; in data set [8], 1.6 nmol/mg/min.
